From ChEMBL document CHEMBL1127783, “Sugar-linked dithiocarbamates as modulators of metabolic and genotoxic properties of N-nitroso compounds” (J Med Chem, 1994)

How the values were obtained:
[1] = system: Rattus norvegicus; assay: Tested for urinary excretion of radioactivity of compound (1.5 mmol/kg, ip) was administered 1 h before and 5 h after the treatment of [14C]-NDEA (28 mg/kg, 5 microCi/kg, ip) in experiment number 2; format: functional, organism-based
Method in brief: (§1)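 Male Sprague–Dawley rats, fasted overnight, two per group. Inhibitor 1.5 mmol/kg ip or saline, then [14C]NDEA 28 mg/kg (5 μCi/kg) ip 1 h later, then a second inhibitor dose. Rats kept 24 h in all-glass metabolism cages, urine collected into ice-cold flask with NaOH. Total urinary radioactivity and unchanged [14C]NDEA measured after extraction with internal standard; given as % of dose.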

[2] = system: Rattus norvegicus; assay: Tested for urinary excretion of radioactivity of compound (1.5mmol/kg, ip) was administered 1 hr before and 5 hr after the treatment of [14C]-NDEA (28 mg/kg, 5 microCi/kg, ip) in experiment number 1; format: functional, organism-based; method in brief: as §1
[3] = species: Rattus norvegicus; assay: Tested in vitro for N-nitrosodimethylamine (NDMA) demethylase activity at 0.1 mM for 2 mM concentration of acetaldehyde; format: functional
Method in brief: (§2)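 Liver microsomal fraction from untreated male Sprague–Dawley rats with NADPH-generating system. NDMA substrate 0.1–1 mM; test compound 2–20 mM or DDTC 2 mM added. Formaldehyde and acetaldehyde formed measured as (2,4-dinitrophenyl)hydrazones. Mean ± SD of three separate experiments.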

[4] = species: Rattus norvegicus; assay: Tested in vitro for N-nitrosodimethylamine (NDMA) demethylase activity at 1 mM for 2 mM concentration of formaldehyde; format: functional; method in brief: as §2
[5] = system: Rattus norvegicus; assay: Tested for unchanged NDEA 24 h administration of [14C]-NDEA in urine in experiment number 1; format: functional; method in brief: as §1
[6] = species: Rattus norvegicus; assay: Tested in vitro for N-nitrosodimethylamine (NDMA) demethylase activity at 0.1 mM for 2 mM concentration of formaldehyde; format: functional; method in brief: as §2
[7] = species: Rattus norvegicus; assay: Tested in vitro for N-nitrosodimethylamine (NDMA) demethylase activity at 0.1 mM for 0 mM concentration of acetaldehyde; format: functional; method in brief: as §2
[8] = system: Rattus norvegicus; assay: Tested for exhalation of 14CO2 of compound (1.5mmol/kg, ip) was administered 1 h before and 5 h after the treatment of [14C]NDEA (28 mg/kg, 5 microCi/kg, ip) in experiment number 2; format: functional
Method in brief: (§3)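 Male Sprague–Dawley rats (two per group) were fasted overnight. They received inhibitor or saline ip at 1.5 mmol/kg 1 h before and again after ip [¹⁴C]NDEA (28 mg/kg, 5 μCi/kg). Animals were then kept 24 h in an all-glass metabolism cage with air flow of 32 L/h. Exhaled air was dried over H₂SO₄, ¹⁴CO₂ was trapped in 1 N NaOH and counted, and the result is expressed as % of the given dose.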

[9] = species: Rattus norvegicus; assay: Tested in vitro for N-nitrosodimethylamine (NDMA) demethylase activity at 0.1 mM for 0 mM concentration of formaldehyde; format: functional; method in brief: as §2
[10] = species: Rattus norvegicus; assay: Tested in vitro for N-nitrosodimethylamine (NDMA) demethylase activity at 0.5 mM for 2 mM concentration of formaldehyde; format: functional; method in brief: as §2
[11] = species: Rattus norvegicus; assay: Tested in vitro for N-nitrosodimethylamine (NDMA) demethylase activity at 1 mM for 2 mM concentration of acetaldehyde; format: functional; method in brief: as §2
[12] = system: Rattus norvegicus; assay: Tested for exhalation of 14CO2 of compound (1.5mmol/kg, ip) was administered 1 h before and 5 h after the treatment of [14C]NDEA (28 mg/kg, 5 microCi/kg, ip) in experiment number 1; format: functional; method in brief: as §3
[13] = species: Rattus norvegicus; assay: Tested in vitro for N-nitrosodimethylamine (NDMA) demethylase activity at 0.5 mM for 2 mM concentration of acetaldehyde; format: functional; method in brief: as §2

In the case of `CCN(CC)C(=S)[S-].[Na+]` [DITIOCARB SODIUM], the Radioactivity in urine [1] is reported as 17.8%, the Radioactivity in urine [2] is reported as 20.7% and the Acetaldehyde [3] is reported as 2.2 nM (mg of protein)-1. The Formaldehyde [4] was 0 nM (mg of protein)-1, the “Unchanged NDEA” value [5] was 15.7% and the Formaldehyde [6] was 0.6 nM (mg of protein)-1. For the same molecule, the Acetaldehyde [7] was 0 nM (mg of protein)-1, the “Exhal+B1718ation of 14CO2” value [8] was 20.5% and the Formaldehyde [9] was 4.8 nM (mg of protein)-1. For the same molecule, the Formaldehyde [10] was 0.3 nM (mg of protein)-1, the Acetaldehyde [11] was 0.06 nM (mg of protein)-1 and the “Exhal+B1718ation of 14CO2” value [12] was 17.2%. The Acetaldehyde [13] was 0.6 nM (mg of protein)-1.
